ChEMBL document CHEMBL2062449, “Eco-friendly synthesis and biological evaluation of substituted pyrano[2,3-c]pyrazoles” (Bioorg Med Chem Lett, 2012)
Converted amounts (≈) assume the structure as drawn.

Key:
MCF7 [1] = test: Cytotoxicity against estrogen receptor-positive human MCF7 cells assessed as inhibition of cell proliferation at 0.1 ug/ml after 24 hrs by MTT assay; type: functional; conditions: MCF7, 24 h
Procedure, shortened: (§1)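 MTT assay on MCF-7 human breast cancer cells, Taxol as reference; percentage inhibition of cell proliferation read at graded concentrations from 0.1 to 50 μg/mL (typically five or six levels per compound); IC50 in μg/mL derived from the inhibition series.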

Bacillus subtilis [2] = test: Antibacterial activity against Bacillus subtilis at […] after 24 hrs by agar diffusion method; type: functional
Procedure, shortened: (§2)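 Single-concentration antibacterial screen at 100 μg/50 μL per test against the standard bacterial strains.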

Rattus norvegicus [3] = test: Antiinflammatory activity in Wistar rat assessed as protection against carrageenan-induced paw edema at 100 mg/kg, po administered 1 hr before carrageenan challenge measured after 30 mins; type: functional
Rattus norvegicus [4] = test: Antiinflammatory activity in Wistar rat assessed as protection against carrageenan-induced paw edema at 100 mg/kg, po administered 1 hr before carrageenan challenge measured after 2 hrs; type: functional
Staphylococcus aureus [5] = test: Antibacterial activity against Staphylococcus aureus at […] after 24 hrs by agar diffusion method; type: functional; procedure, shortened: as §2
Rattus norvegicus [6] = test: Antiinflammatory activity in Wistar rat assessed as protection against carrageenan-induced paw edema at 100 mg/kg, po administered 1 hr before carrageenan challenge measured after 1 hr; type: functional
Rattus norvegicus [7] = test: Antiinflammatory activity in Wistar rat assessed as protection against carrageenan-induced paw edema at 100 mg/kg, po administered 1 hr before carrageenan challenge measured after 4 hrs; type: functional
Escherichia coli [8] = test: Antibacterial activity against Escherichia coli at […] after 24 hrs by agar diffusion method; type: functional; procedure, shortened: as §2
Pseudomonas aeruginosa [9] = test: Antibacterial activity against Pseudomonas aeruginosa at 100 ug/[…] after 24 hrs by agar diffusion method; type: functional; procedure, shortened: as §2
MCF7 [10] = test: Cytotoxicity against estrogen receptor-positive human MCF7 cells assessed as inhibition of cell proliferation at 1 ug/ml after 24 hrs by MTT assay; type: functional; conditions: MCF7, 24 h; procedure, shortened: as §1
MCF7 [11] = test: Cytotoxicity against estrogen receptor-positive human MCF7 cells assessed as inhibition of cell proliferation at 2.5 ug/ml after 24 hrs by MTT assay; type: functional; conditions: MCF7, 24 h; procedure, shortened: as §1
MCF7 [12] = test: Cytotoxicity against estrogen receptor-positive human MCF7 cells assessed as inhibition of cell proliferation at 5 ug/ml after 24 hrs by MTT assay; type: functional; conditions: MCF7, 24 h; procedure, shortened: as §1
MCF7 [13] = test: Cytotoxicity against estrogen receptor-positive human MCF7 cells assessed as inhibition of cell proliferation at 0.25 ug/ml after 24 hrs by MTT assay; type: functional; conditions: MCF7, 24 h; procedure, shortened: as §1
MCF7 [14] = test: Cytotoxicity against estrogen receptor-positive human MCF7 cells assessed as inhibition of cell proliferation at 0.5 ug/ml after 24 hrs by MTT assay; type: functional; conditions: MCF7, 24 h; procedure, shortened: as §1
MCF7 [15] = test: Cytotoxicity against estrogen receptor-positive human MCF7 cells assessed as inhibition of cell proliferation after 24 hrs by MTT assay; type: functional, cell-based; conditions: Homo sapiens, MCF7, 24 h; read-out: IC50; procedure, shortened: as §1
Rattus norvegicus [16] = test: Antiinflammatory activity in Wistar rat assessed as protection against carrageenan-induced paw edema at 100 mg/kg, po administered 1 hr before carrageenan challenge measured after 3 hrs; type: functional
MCF7 [17] = test: Cytotoxicity against estrogen receptor-positive human MCF7 cells assessed as inhibition of cell proliferation at 4 ug/ml after 24 hrs by MTT assay; type: functional; conditions: MCF7, 24 h; procedure, shortened: as §1
Bacillus subtilis [18] = test: Antibacterial activity against Bacillus subtilis after 18 to 24 hrs by broth microdilution method; type: functional
Pseudomonas aeruginosa [19] = test: Antibacterial activity against Pseudomonas aeruginosa after 18 to 24 hrs by broth microdilution method; type: functional
MCF7 [20] = test: Cytotoxicity against estrogen receptor-positive human MCF7 cells assessed as inhibition of cell proliferation at 3 ug/ml after 24 hrs by MTT assay; type: functional; conditions: MCF7, 24 h; procedure, shortened: as §1
Escherichia coli [21] = test: Antibacterial activity against Escherichia coli after 18 to 24 hrs by broth microdilution method; type: functional
Staphylococcus aureus [22] = test: Antibacterial activity against Staphylococcus aureus after 18 to 24 hrs by broth microdilution method; type: functional
MCF7 [23] = test: Cytotoxicity against estrogen receptor-positive human MCF7 cells assessed as inhibition of cell proliferation at 2 ug/ml after 24 hrs by MTT assay; type: functional; conditions: MCF7, 24 h; procedure, shortened: as §1
MCF7 [24] = test: Cytotoxicity against estrogen receptor-positive human MCF7 cells assessed as inhibition of cell proliferation at 50 ug/ml after 24 hrs by MTT assay; type: functional; conditions: MCF7, 24 h; procedure, shortened: as §1
MCF7 [25] = test: Cytotoxicity against estrogen receptor-positive human MCF7 cells assessed as inhibition of cell proliferation at 10 ug/ml after 24 hrs by MTT assay; type: functional; conditions: MCF7, 24 h; procedure, shortened: as §1
MCF7 [26] = test: Cytotoxicity against estrogen receptor-positive human MCF7 cells assessed as inhibition of cell proliferation at 25 ug/ml after 24 hrs by MTT assay; type: functional; conditions: MCF7, 24 h; procedure, shortened: as §1
MCF7 [27] = test: Cytotoxicity against estrogen receptor-positive human MCF7 cells assessed as inhibition of cell proliferation at 6 ug/ml after 24 hrs by MTT assay; type: functional; conditions: MCF7, 24 h; procedure, shortened: as §1
MCF7 [28] = test: Cytotoxicity against estrogen receptor-positive human MCF7 cells assessed as inhibition of cell proliferation at 8 ug/ml after 24 hrs by MTT assay; type: functional; conditions: MCF7, 24 h; procedure, shortened: as §1

| Compound | inhibition zone (IZ) (Bacillus subtilis [2]) [mm] | Activity (Rattus norvegicus [3]) [%] | Activity (Rattus norvegicus [4]) [%] | inhibition zone (IZ) (Staphylococcus aureus [5]) [mm] | Activity (Rattus norvegicus [6]) [%] | Activity (Rattus norvegicus [7]) [%] | inhibition zone (IZ) (Escherichia coli [8]) [mm] | inhibition zone (IZ) (Pseudomonas aeruginosa [9]) [mm] | inhibition at 1 µg/mL (MCF7 [10]) [%] | inhibition at 5 µg/mL (MCF7 [12]) [%] | IC50 (MCF7 [15]) [µg/mL] | Activity (Rattus norvegicus [16]) [%] | MIC (Bacillus subtilis [18]) [µg/mL] | MIC (Pseudomonas aeruginosa [19]) [µg/mL] | MIC (Escherichia coli [21]) [µg/mL] | MIC (Staphylococcus aureus [22]) [µg/mL] | inhibition at 50 µg/mL (MCF7 [24]) [%] | inhibition at 10 µg/mL (MCF7 [25]) [%] | inhibition at 25 µg/mL (MCF7 [26]) [%] | further results |
| --- | --- | --- | --- | --- | --- | --- | --- | --- | --- | --- | --- | --- | --- | --- | --- | --- | --- | --- | --- | --- |
| Cc1[nH]nc2c1C(c1cccc(Oc3ccccc3)c1)C(C#N)=C(N)O2 (stereo not drawn) | 9 | 17.6 | 47.9 | 7 | 33.3 | 61.5 | 9 | 11 | 43.5 | 83.7 | 1.63 (≈ 4.73 µM) | 66.6 | – | – | – | – | – | – | – | inhibition at 0.1 µg/mL (MCF7 [1]): 8.26%; inhibition at 2.5 µg/mL (MCF7 [11]): 68.6%; inhibition at 0.25 µg/mL (MCF7 [13]): 14%; inhibition at 0.5 µg/mL (MCF7 [14]): 20.2% |
| Cc1n[nH]c2c1C(c1cccs1)C(C#N)=C(N)O2 (stereo not drawn) | 18 | 23.5 | 50.8 | 15 | 38.8 | 51.6 | 20 | 14 | 0.28 | 61.7 | 4.44 (≈ 17.2 µM) | 64.5 | 3.12 (≈ 12.1 µM) | 3.12 (≈ 12.1 µM) | 3.12 (≈ 12.1 µM) | 3.12 (≈ 12.1 µM) | – | – | – | inhibition at 4 µg/mL (MCF7 [17]): 41.8%; inhibition at 3 µg/mL (MCF7 [20]): 22%; inhibition at 2 µg/mL (MCF7 [23]): 19.1% |
| Cc1[nH]nc2c1C(c1c(F)c(F)c(F)c(F)c1F)C(C#N)=C(N)O2 (stereo not drawn) | 15 | – | – | 18 | – | – | 14 | 15 | 1.1 | 6.96 | 45.5 (≈ 133 µM) | – | 3.12 (≈ 9.13 µM) | 1.56 (≈ 4.56 µM) | 1.56 (≈ 4.56 µM) | 3.12 (≈ 9.13 µM) | 65.6 | 16.2 | 45.1 | – |
| Cc1nn(-c2ccccc2)c2c1C(c1ccc(O)cc1)C(C#N)=C(N)O2 (stereo not drawn) | 17 | 11.7 | 43.8 | 15 | 30.5 | 50.5 | 16 | 15 | 2.1 | 5.96 | 47.5 (≈ 138 µM) | 56.9 | 6.25 (≈ 18.1 µM) | 3.12 (≈ 9.07 µM) | 12.5 (≈ 36.3 µM) | 6.25 (≈ 18.1 µM) | 50.2 | 22.9 | 30.8 | – |
| Cc1[nH]nc2c1C(c1cccc(Oc3nc(Cl)c(Cl)cc3Cl)c1)C(C#N)=C(N)O2 (stereo not drawn) | 21 | 23.5 | 64.3 | 16 | 47.2 | 53.8 | 23 | 15 | 0.41 | 16.3 | 42.8 (≈ 95.5 µM) | 70.9 | 6.25 (≈ 13.9 µM) | 6.25 (≈ 13.9 µM) | 3.12 (≈ 6.96 µM) | 6.25 (≈ 13.9 µM) | 50.1 | 34.6 | 42.4 | – |
| Cc1nn(-c2ccccc2)c2c1C(c1cccc(Oc3ccccc3)c1)C(C#N)=C(N)O2 (stereo not drawn) | – | – | – | 15 | – | – | 18 | – | – | – | – | – | 6.25 (≈ 14.9 µM) | 3.12 (≈ 7.43 µM) | 6.25 (≈ 14.9 µM) | 3.12 (≈ 7.43 µM) | – | – | – | – |
| Cc1nn(-c2ccccc2)c2c1C(c1cccc(Oc3nc(Cl)c(Cl)cc3Cl)c1)C(C#N)=C(N)O2 (stereo not drawn) | 15 | – | – | 16 | – | – | 14 | 16 | – | – | – | – | 6.25 (≈ 11.9 µM) | 6.25 (≈ 11.9 µM) | 12.5 (≈ 23.8 µM) | 6.25 (≈ 11.9 µM) | – | – | – | – |
| Cc1nn(-c2ccccc2)c2c1C1(C(=O)Nc3ccccc31)C(C#N)=C(N)O2 (stereo not drawn) | 19 | 23.5 | 46.5 | 14 | 25 | 47.2 | 21 | 15 | 19.3 | 26.6 | 16.8 (≈ 45.4 µM) | 68.8 | 3.12 (≈ 8.46 µM) | 6.25 (≈ 16.9 µM) | 3.12 (≈ 8.46 µM) | 3.12 (≈ 8.46 µM) | 86.5 | 40.3 | 64.6 | – |
| O=C(O)c1cn(C2CC2)c2cc(N3CCNCC3)c(F)cc2c1=O [CIPROFLOXACIN] | – | – | – | – | – | – | – | – | – | – | – | – | 1.56 (≈ 4.71 µM) | 1.56 (≈ 4.71 µM) | – | 1.56 (≈ 4.71 µM) | – | – | – | – |
| CC1=NN=C2OC(N)=C(C#N)C(c3ccc(Oc4nc(Cl)c(Cl)cc4Cl)cc3)C12 (stereo not drawn) | 20 | 29.4 | 67.1 | 15 | 50 | 54.9 | 22 | 14 | 17.4 | – | 4.46 (≈ 9.95 µM) | 72 | 6.25 (≈ 13.9 µM) | 3.12 (≈ 6.96 µM) | 1.56 (≈ 3.48 µM) | 3.12 (≈ 6.96 µM) | – | – | – | inhibition at 4 µg/mL (MCF7 [17]): 42.5%; inhibition at 6 µg/mL (MCF7 [27]): 65.2%; inhibition at 8 µg/mL (MCF7 [28]): 68.6%; inhibition at 0.5 µg/mL (MCF7 [14]): 5.34%; inhibition at 2 µg/mL (MCF7 [23]): 31.9% |
